Molecules are shown by their SMILES. In brackets after ≈: the same amount, converted by molar mass. Activity calls are given as the source filed them. No cut-off for these calls is given here.

The subject of one test is Cryptococcus neoformans. Put plainly: Antifungal activity against Cryptococcus neoformans 32609 after 72 hrs by serial dilution method. The format is functional. The conditions noted are these: Cryptococcus neoformans, 32609, 72 h.
Test [1] relates to Candida albicans. Description: Antifungal activity against fluconazole-sensitive Candida albicans SC5314 after 24 hrs by serial dilution method. The format is functional. Conditions: SC5314, 24 h.
For the next test, the system named is Nakaseomyces glabratus. Description: Antifungal activity against Candida glabrata 537 after 24 hrs by serial dilution method. The conditions noted are these: Nakaseomyces glabratus, 537, 24 h. The test is classed as functional.
Test [2] has as its system Candida albicans. Put plainly: Fungicidal activity against fluconazole-sensitive Candida albicans SC5314 at 32 ug/ml after 12 to 48 hrs. The test is classed as functional, organism-based. A digest of the protocol:
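Time-kill: C. albicans (SC5314 or 103) inoculated at 10^5 CFU/mL, untreated or with drug (2–32 μg/mL; fluconazole 32 μg/mL reference); CFU/mL counted after 0, 12, 24 and 48 h.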

The subject of a further test is Aspergillus fumigatus. Description: Antifungal activity against Aspergillus fumigatus 07544 after 7 days by serial dilution method. The format is functional. The conditions noted are these: Aspergillus fumigatus, 07544, 168 h.
Another test relates to Trichophyton rubrum. Description: Antifungal activity against Trichophyton rubrum Cmccftla after 7 days by serial dilution method. The test is classed as functional. The conditions noted are these: 168 h.
The test system of a further test is Candida parapsilosis. Description: Antifungal activity against Candida parapsilosis ATCC 22019 after 24 hrs by serial dilution method. The conditions noted are these: Lodderomyces parapsilosis, ATCC 22019, 24 h. The test is classed as functional.
A further test has as its system Nannizzia gypsea. Description: Antifungal activity against Microsporum gypseum Cmccfmza after 7 days by serial dilution method. The conditions noted are these: 168 h. The test is classed as functional.

A word on the MIC80: it is the lowest concentration that inhibits either 80% of growth or 80% of the strains tested, depending on the study. Read a low MIC80 as higher susceptibility. As to `Cc1ccc2c(c1)[C@@H]1CN(C)CC[C@@H]1N2C(=O)c1ccc2ccccc2c1`, the MIC80 is 8 µg/mL (≈ 22.4 µM) with Cryptococcus neoformans; 32 µg/mL (≈ 89.8 µM) in the test on Candida albicans [1]; above 64 µg/mL against Nakaseomyces glabratus; above 64 µg/mL against Aspergillus fumigatus; 16 µg/mL (≈ 44.9 µM) against Trichophyton rubrum; 16 µg/mL (≈ 44.9 µM) against Candida parapsilosis. In the test on Nannizzia gypsea, this molecule yielded an MIC80 of 32 µg/mL (≈ 89.8 µM). For the same molecule, the outcome in the test on Candida albicans [2] was Active.

`CN1CCc2c(c3cc(Cl)cc(Cl)c3n2CCCOc2ccc(Cl)cc2)C1`: the MIC80 in the test with Cryptococcus neoformans was 16 µg/mL (≈ 37.8 µM); with Candida albicans [1], above 64 µg/mL; with Nakaseomyces glabratus, above 64 µg/mL; in the test with Aspergillus fumigatus it was above 64 µg/mL; in the test on Trichophyton rubrum, above 64 µg/mL; against Candida parapsilosis it was above 64 µg/mL. Moreover, the MIC80 in the test with Nannizzia gypsea is 16 µg/mL (≈ 37.8 µM).

Take `Cc1ccc2c3c(n(CCCOc4ccc(Cl)cc4)c2c1)CCN(C)C3`: the MIC80 against Cryptococcus neoformans was found to be 8 µg/mL (≈ 21.7 µM); with Candida albicans [1] it was 32 µg/mL (≈ 86.7 µM); against Nakaseomyces glabratus, 16 µg/mL (≈ 43.4 µM); against Aspergillus fumigatus, 16 µg/mL (≈ 43.4 µM); in the test with Trichophyton rubrum it was 8 µg/mL (≈ 21.7 µM); with Candida parapsilosis it was 16 µg/mL (≈ 43.4 µM). The MIC80 against Nannizzia gypsea came to 8 µg/mL (≈ 21.7 µM).

Consider `CCCN1CCc2c(c3cc(Cl)ccc3n2CCCOc2ccc(Cl)cc2)C1`, for which the MIC80 with Cryptococcus neoformans was 16 µg/mL (≈ 38.3 µM); in the test on Candida albicans [1], above 64 µg/mL; in the test on Nakaseomyces glabratus, 16 µg/mL (≈ 38.3 µM); against Aspergillus fumigatus it was above 64 µg/mL; against Trichophyton rubrum, above 64 µg/mL; with Candida parapsilosis, 64 µg/mL (≈ 153 µM). Besides, the MIC80 in the test with Nannizzia gypsea was 16 µg/mL (≈ 38.3 µM).

In the case of `CN1CCc2c(c3cc(Cl)ccc3n2C(=O)Cc2ccccc2)C1`, the MIC80 against Cryptococcus neoformans, against Candida albicans [1], against Nakaseomyces glabratus, with Aspergillus fumigatus, with Trichophyton rubrum and in the test with Candida parapsilosis was above 64 µg/mL in each case. The molecule further showed an MIC80 against Nannizzia gypsea above 64 µg/mL.

Take `CN1CCc2c(c3cc(Cl)ccc3n2CC#N)C1`: the MIC80 was 64 µg/mL (≈ 246 µM) in the test on Cryptococcus neoformans; above 64 µg/mL in the test on Candida albicans [1]; above 64 µg/mL in the test with Nakaseomyces glabratus; above 64 µg/mL with Aspergillus fumigatus; above 64 µg/mL with Trichophyton rubrum; above 64 µg/mL in the test with Candida parapsilosis. The same molecule showed an MIC80 in the test with Nannizzia gypsea of 64 µg/mL (≈ 246 µM).

Consider `CN1CCc2c(c3cc(Cl)ccc3n2Cc2ccc(Cl)cc2)C1`, for which the MIC80 with Cryptococcus neoformans was found to be 16 µg/mL (≈ 46.3 µM); against Candida albicans [1], 64 µg/mL (≈ 185 µM); in the test on Nakaseomyces glabratus, 16 µg/mL (≈ 46.3 µM); in the test on Aspergillus fumigatus, 64 µg/mL (≈ 185 µM); with Trichophyton rubrum it was 64 µg/mL (≈ 185 µM); with Candida parapsilosis it was 64 µg/mL (≈ 185 µM). The same molecule came in with an MIC80 against Nannizzia gypsea of 16 µg/mL (≈ 46.3 µM).

As to `CN1CCc2c(c3cccc(Cl)c3n2CCCOc2ccc(Cl)cc2)C1`, the MIC80 in the test with Cryptococcus neoformans is 16 µg/mL (≈ 41.1 µM); in the test with Candida albicans [1], 32 µg/mL (≈ 82.2 µM); in the test with Nakaseomyces glabratus, 32 µg/mL (≈ 82.2 µM); against Aspergillus fumigatus, above 64 µg/mL; against Trichophyton rubrum it was above 64 µg/mL; with Candida parapsilosis it was 32 µg/mL (≈ 82.2 µM). In the test with Nannizzia gypsea, the MIC80 is 16 µg/mL (≈ 41.1 µM).

As to `CN1CCc2c(c3cc(Cl)ccc3n2Cc2ccccc2)C1`, the MIC80 came to 32 µg/mL (≈ 103 µM) in the test with Cryptococcus neoformans; 64 µg/mL (≈ 206 µM) against Candida albicans [1]; 32 µg/mL (≈ 103 µM) against Nakaseomyces glabratus; 64 µg/mL (≈ 206 µM) with Aspergillus fumigatus; 16 µg/mL (≈ 51.5 µM) with Trichophyton rubrum; 64 µg/mL (≈ 206 µM) in the test on Candida parapsilosis. For the same molecule, the MIC80 with Nannizzia gypsea came to 16 µg/mL (≈ 51.5 µM).

As for `CN1CCc2c(c3cc(Cl)ccc3n2CCCOc2ccc(Cl)cc2)C1`, the MIC80 against Cryptococcus neoformans was 8 µg/mL (≈ 20.5 µM); against Candida albicans [1] it was 64 µg/mL (≈ 164 µM); against Nakaseomyces glabratus, 16 µg/mL (≈ 41.1 µM); with Aspergillus fumigatus it was above 64 µg/mL; with Trichophyton rubrum it was above 64 µg/mL; against Candida parapsilosis, 16 µg/mL (≈ 41.1 µM). In addition, the MIC80 in the test on Nannizzia gypsea amounted to 16 µg/mL (≈ 41.1 µM).

As for `CN1CCc2c(c3cc(Cl)ccc3n2Cc2cccc(Cl)c2)C1`, the MIC80 with Cryptococcus neoformans was determined as 16 µg/mL (≈ 46.3 µM); with Candida albicans [1] it was 64 µg/mL (≈ 185 µM); in the test on Nakaseomyces glabratus, 16 µg/mL (≈ 46.3 µM); with Aspergillus fumigatus it was 32 µg/mL (≈ 92.7 µM); in the test on Trichophyton rubrum, 8 µg/mL (≈ 23.2 µM); in the test on Candida parapsilosis it was 32 µg/mL (≈ 92.7 µM). This molecule returned an MIC80 in the test on Nannizzia gypsea of 16 µg/mL (≈ 46.3 µM).

On to `C#CCn1c2c(c3cc(Cl)ccc31)CN(C)CC2`, for which the MIC80 was 32 µg/mL (≈ 124 µM) against Cryptococcus neoformans; above 64 µg/mL with Candida albicans [1]; 64 µg/mL (≈ 247 µM) against Nakaseomyces glabratus; above 64 µg/mL in the test on Aspergillus fumigatus; above 64 µg/mL in the test on Trichophyton rubrum; 64 µg/mL (≈ 247 µM) against Candida parapsilosis. The MIC80 against Nannizzia gypsea stood at 32 µg/mL (≈ 124 µM).

With `CCN1CCc2c(c3cc(Cl)ccc3n2CCCOc2ccc(Cl)cc2)C1`, the MIC80 was 16 µg/mL (≈ 39.7 µM) in the test on Cryptococcus neoformans; 64 µg/mL (≈ 159 µM) in the test on Candida albicans [1]; 32 µg/mL (≈ 79.3 µM) with Nakaseomyces glabratus; above 64 µg/mL with Aspergillus fumigatus; above 64 µg/mL against Trichophyton rubrum; 64 µg/mL (≈ 159 µM) against Candida parapsilosis. This molecule came in with an MIC80 against Nannizzia gypsea of 32 µg/mL (≈ 79.3 µM).

The record behind these values is ChEMBL document CHEMBL3286225, “Novel carboline derivatives as potent antifungal lead compounds: design, synthesis, and biological evaluation” (ACS Med Chem Lett, 2014).
